# Columns and labels:
# Details in all cases: stereoisomer not certain
# UniProt L7MU75 = target: T1, UniProt L7MU75
# T1 sequence (whole entry): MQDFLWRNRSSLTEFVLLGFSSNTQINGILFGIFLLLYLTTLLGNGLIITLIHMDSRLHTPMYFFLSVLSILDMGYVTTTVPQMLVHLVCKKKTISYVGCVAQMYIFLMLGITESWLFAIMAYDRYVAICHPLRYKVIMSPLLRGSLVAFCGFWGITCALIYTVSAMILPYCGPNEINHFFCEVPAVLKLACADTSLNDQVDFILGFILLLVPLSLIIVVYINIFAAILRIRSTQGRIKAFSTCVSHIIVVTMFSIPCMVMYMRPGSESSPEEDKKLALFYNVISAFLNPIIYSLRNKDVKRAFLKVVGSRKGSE
# How it was run: (§1)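 Values were gathered from published papers (main text and supplementary material), with extra details requested from the original authors when needed, and checked for typos and inconsistencies. Each receptor–molecule pair is called responsive (active) if the original authors judged the measured signal statistically different from baseline, and non-responsive (inactive) otherwise. Assay methods varied by source, often transient mammalian cell-line luciferase assays. Recorded details include cell line, G-protein, co-transfected protein and tags.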
# UniProt L7N210 = target: T2, UniProt L7N210
# T2 sequence (whole entry): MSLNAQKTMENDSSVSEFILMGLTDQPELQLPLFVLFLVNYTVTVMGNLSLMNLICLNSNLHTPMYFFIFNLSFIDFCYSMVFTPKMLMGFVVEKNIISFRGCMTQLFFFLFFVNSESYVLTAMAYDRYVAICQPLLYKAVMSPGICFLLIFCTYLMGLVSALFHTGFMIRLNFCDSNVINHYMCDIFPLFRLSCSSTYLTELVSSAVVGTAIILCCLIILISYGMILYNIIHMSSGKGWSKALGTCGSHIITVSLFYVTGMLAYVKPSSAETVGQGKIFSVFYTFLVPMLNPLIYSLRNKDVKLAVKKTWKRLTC
# How it was run: as §1
# UniProt Q3KPB0 = target: T3, UniProt Q3KPB0
# T3 sequence (whole entry): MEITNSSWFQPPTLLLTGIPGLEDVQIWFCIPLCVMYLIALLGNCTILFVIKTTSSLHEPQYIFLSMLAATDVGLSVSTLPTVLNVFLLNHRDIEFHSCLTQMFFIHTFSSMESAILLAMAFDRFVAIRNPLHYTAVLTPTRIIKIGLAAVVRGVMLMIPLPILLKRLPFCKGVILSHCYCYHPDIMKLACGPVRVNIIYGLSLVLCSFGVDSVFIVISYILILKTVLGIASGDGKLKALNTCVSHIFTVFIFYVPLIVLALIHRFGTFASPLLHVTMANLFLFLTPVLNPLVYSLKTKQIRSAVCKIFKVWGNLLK
# How it was run: as §1
# UniProt Q3U0P3 = target: T4, UniProt Q3U0P3
# T4 sequence (whole entry): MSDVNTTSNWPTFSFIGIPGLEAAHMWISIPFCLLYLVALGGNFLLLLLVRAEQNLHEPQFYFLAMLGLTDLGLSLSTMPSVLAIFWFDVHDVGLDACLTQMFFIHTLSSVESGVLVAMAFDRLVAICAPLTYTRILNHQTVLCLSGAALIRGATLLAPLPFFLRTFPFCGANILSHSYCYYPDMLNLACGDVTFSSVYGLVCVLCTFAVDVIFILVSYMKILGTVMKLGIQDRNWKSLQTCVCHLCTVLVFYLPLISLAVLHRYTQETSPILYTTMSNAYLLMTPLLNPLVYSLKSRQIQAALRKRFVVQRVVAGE
# How it was run: as §1
# UniProt Q7TQU8 = target: T5, UniProt Q7TQU8
# T5 sequence (whole entry): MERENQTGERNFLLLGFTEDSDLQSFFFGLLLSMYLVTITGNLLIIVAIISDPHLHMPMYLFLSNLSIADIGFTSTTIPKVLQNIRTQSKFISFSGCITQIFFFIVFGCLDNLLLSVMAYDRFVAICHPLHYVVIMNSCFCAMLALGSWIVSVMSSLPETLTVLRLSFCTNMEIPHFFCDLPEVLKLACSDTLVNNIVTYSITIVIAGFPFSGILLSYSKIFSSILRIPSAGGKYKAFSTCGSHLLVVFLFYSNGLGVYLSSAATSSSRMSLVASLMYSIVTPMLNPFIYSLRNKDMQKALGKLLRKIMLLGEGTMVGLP
# How it was run: as §1
# UniProt Q7TQV4 = target: T6, UniProt Q7TQV4
# T6 sequence (whole entry): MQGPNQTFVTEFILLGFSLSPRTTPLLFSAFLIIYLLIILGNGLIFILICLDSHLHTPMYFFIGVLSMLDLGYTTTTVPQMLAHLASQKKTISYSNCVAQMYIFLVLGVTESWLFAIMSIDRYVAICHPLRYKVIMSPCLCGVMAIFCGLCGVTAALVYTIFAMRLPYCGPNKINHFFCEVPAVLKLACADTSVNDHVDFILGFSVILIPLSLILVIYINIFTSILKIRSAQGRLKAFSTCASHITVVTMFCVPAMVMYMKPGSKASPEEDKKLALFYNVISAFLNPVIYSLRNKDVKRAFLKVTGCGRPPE
# How it was run: as §1
# UniProt L7N0P5 = target: T7, UniProt L7N0P5
# T7 sequence (whole entry): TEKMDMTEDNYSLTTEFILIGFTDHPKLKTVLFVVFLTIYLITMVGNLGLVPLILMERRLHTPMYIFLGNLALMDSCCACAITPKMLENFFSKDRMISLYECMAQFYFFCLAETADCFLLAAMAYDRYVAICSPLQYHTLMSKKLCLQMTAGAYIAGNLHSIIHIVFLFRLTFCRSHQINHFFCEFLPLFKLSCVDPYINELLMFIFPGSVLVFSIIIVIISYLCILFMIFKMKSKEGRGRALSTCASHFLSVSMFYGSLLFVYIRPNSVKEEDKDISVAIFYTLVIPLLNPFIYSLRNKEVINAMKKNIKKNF
# How it was run: as §1
# UniProt Q7TQR7 = target: UniProt Q7TQR7
# How it was run: as §1
# UniProt Q7TQR9 = target: UniProt Q7TQR9
# How it was run: as §1
# Chain of UniProt Q7TQR7 (Q7TQR7 as listed by the source): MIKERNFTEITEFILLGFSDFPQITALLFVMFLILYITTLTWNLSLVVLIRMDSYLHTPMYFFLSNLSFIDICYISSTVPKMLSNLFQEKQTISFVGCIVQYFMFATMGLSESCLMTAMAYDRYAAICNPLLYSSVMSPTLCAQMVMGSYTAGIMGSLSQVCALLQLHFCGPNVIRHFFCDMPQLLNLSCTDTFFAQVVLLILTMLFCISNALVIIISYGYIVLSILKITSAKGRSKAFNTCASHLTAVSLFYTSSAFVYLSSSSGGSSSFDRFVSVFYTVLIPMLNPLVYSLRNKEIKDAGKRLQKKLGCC
# Chain of UniProt Q7TQR9 (Q7TQR9 as listed by the source): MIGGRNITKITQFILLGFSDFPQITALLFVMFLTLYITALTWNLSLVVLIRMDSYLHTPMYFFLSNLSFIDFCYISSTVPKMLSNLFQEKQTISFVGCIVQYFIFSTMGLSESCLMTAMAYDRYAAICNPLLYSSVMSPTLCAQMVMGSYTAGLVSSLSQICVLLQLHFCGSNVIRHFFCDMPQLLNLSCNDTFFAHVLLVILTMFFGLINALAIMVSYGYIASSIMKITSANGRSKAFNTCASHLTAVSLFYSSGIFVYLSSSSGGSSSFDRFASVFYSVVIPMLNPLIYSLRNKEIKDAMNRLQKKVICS
Structure (SMILES),odorant receptor agonist call (UniProt L7MU75),odorant receptor agonist call (UniProt L7N210),odorant receptor agonist call (UniProt Q3KPB0),odorant receptor agonist call (UniProt Q3U0P3),odorant receptor agonist call (UniProt Q7TQU8),odorant receptor agonist call (UniProt Q7TQV4),odorant receptor agonist call (UniProt L7N0P5),odorant receptor agonist call (UniProt Q7TQR7),odorant receptor agonist call (UniProt Q7TQR9)
CCOC(=O)C(C)C,inactive,inactive,inactive,inactive,inactive,inactive,,,
Cc1occc1SSc1ccoc1C,inactive,inactive,inactive,inactive,active,,,,
CCCCCCCCCC(=O)[O-].[H+],inactive,inactive,inactive,inactive,inactive,inactive,,,
CC=C(C)C=O,inactive,inactive,inactive,inactive,inactive,,,,
CCCCC(C)=O,inactive,inactive,inactive,inactive,inactive,inactive,,,
CCCCCCOC(C)=O,inactive,inactive,inactive,inactive,inactive,inactive,,,
CCC(=O)O,inactive,inactive,inactive,inactive,inactive,inactive,,,
CCCCCC=O,inactive,inactive,inactive,inactive,inactive,inactive,,,
CC(C)=CCCC(C)=CCO,inactive,inactive,inactive,inactive,inactive,inactive,,,
CCSCC,inactive,inactive,inactive,inactive,inactive,,,,
C=CCOC(=O)CCCCCC,inactive,inactive,inactive,inactive,inactive,inactive,,,
CCCCOC=O,inactive,inactive,inactive,inactive,inactive,inactive,,,
CCCCCCCCCCO,inactive,inactive,inactive,inactive,inactive,inactive,,,
CCc1nccnc1C,,,,,,,active,,
CCC(C(=O)O)c1ccccc1 (stereo unspecified),inactive,inactive,,,,inactive,,,
CCc1nccnc1OC,,,,,,,active,,
CC1CCCCCCCCCCCCC(=O)C1 (stereo unspecified),,,,,,,,inactive,inactive
CCCO,inactive,inactive,,inactive,inactive,,,,

# Source: the M2OR odorant receptor database
